Screening data deposited in PubChem by NMMLSC.
MEKK2mut PB1 HTS – signal of MEK5 binding to mutant human MEKK2 PB1 domain. bead flow cytometry, Alexa488-MEK5 binding to MEKK2 mutant. hit rate 0.35% among 290,000. AID 1530. percent response, % at 10 µM; in the data active = percent response above about 24%, passing the limit was not always enough
Efflux pump mplx – antifungal efflux pump inhibition, Nile Red retention; hit rate 0.44% among 330,000; inhibition, % at 10 µM; S. cerevisiae Candida pump triplex;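 active = plate passing quality check with inhibition over a set limit, or well fluorescence over plate mean plus 4 SD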;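 note: Nile Red retained in pooled yeast measured as flow cytometry median fluorescence; higher means more Nile Red kept so more efflux inhibition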
ABCB1 inh – human ABCB1 inhibition, ABCG2 as counter-screen. P08183. CCRF-Adr cells, JC-1 efflux, flow cytometry. inhibition, % at 6.6 µM. hit rate 0.067% among 190,000. AID 1326; in the data active = inhibition above about 40%;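 note: higher value means more JC-1 retained so stronger ABCB1 efflux block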
Target sequence (P08183 whole entry, looked up): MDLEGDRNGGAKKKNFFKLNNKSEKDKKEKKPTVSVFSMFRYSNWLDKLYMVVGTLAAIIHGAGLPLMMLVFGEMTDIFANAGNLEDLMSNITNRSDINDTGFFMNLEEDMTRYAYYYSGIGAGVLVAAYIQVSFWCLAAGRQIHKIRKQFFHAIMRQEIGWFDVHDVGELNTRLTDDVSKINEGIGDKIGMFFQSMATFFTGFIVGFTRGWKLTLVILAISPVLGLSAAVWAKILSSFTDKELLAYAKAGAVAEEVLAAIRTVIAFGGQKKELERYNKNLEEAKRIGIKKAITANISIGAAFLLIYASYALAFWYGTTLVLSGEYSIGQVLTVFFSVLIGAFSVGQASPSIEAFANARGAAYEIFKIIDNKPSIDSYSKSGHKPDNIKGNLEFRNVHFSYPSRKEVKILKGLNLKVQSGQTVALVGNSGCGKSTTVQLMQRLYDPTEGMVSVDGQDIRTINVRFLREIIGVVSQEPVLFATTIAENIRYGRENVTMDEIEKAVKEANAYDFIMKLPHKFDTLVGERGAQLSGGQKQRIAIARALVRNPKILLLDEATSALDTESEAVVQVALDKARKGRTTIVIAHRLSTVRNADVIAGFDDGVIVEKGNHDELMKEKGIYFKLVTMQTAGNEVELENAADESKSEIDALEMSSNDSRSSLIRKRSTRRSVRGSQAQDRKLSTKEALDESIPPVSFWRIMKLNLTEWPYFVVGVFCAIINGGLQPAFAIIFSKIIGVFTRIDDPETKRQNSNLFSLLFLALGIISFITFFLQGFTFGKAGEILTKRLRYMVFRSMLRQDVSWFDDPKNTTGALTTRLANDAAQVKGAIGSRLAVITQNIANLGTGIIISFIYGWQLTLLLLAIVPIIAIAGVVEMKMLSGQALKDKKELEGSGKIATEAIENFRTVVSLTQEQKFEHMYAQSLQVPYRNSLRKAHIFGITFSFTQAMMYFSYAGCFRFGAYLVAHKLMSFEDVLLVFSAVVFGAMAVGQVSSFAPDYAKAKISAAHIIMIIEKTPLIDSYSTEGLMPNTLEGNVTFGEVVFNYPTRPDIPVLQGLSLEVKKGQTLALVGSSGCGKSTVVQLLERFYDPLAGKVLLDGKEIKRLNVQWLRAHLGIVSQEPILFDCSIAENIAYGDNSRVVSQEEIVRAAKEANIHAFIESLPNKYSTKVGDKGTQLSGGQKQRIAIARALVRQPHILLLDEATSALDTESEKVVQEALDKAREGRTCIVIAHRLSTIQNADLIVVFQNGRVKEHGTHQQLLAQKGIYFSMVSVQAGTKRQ
MEKK3 PB1 HTS – raises or lowers MEK5 binding to the human MEKK3 PB1 domain | bead-based flow cytometry, Alexa488-MEK5 binding to MEKK3; actives lie on both sides; 0 = blocked by unlabeled MEK5, 100 = vehicle | binding response (% of control), % at 10 µM | hit rate 1.4% among 290,000 | AID 1529;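 active = binding response more than 3 SD above or below the average of its plate-row segment, actives on both sides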;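 note: Alexa488 bead fluorescence after subtracting the streptavidin-only scavenger bead signal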
ABCG2 block – blocks JC-1 efflux by human ABCG2 transporter | IgMXP3 cells, flow cytometry | hit rate 0.1% among 190,000 | AID 1325 | inhibition, % at 6.6 µM;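 active = inhibition above 80%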
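Assay system – ABCG2 IgMXP3 and barcoded ABCB1 CCRF-Adr cell mix · Input – 3 million cells/mL in well · Reagent – JC-1 fluorescent substrate · Compound – single test compound dose, 6.6 µM final · Timing – 10 min exposure at 25 °C with rotation, no wash · Detection – flow cytometry of retained JC-1 fluorescence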
MEKK2 WT-MEK5 – raises or lowers MEK5 binding to wildtype human MEKK2 PB1 domain. Q9Y2U5. binding response (% of control), % at 10 µM. hit rate 1.1% among 290,000. bead flow cytometry, Alexa488-MEK5 binding to MEKK2 WT; actives lie on both sides; in the data active = binding response below about 67% or above about 130%
MEKK2wt confirm – raises or lowers MEK5 binding to wildtype human MEKK2, retest; shares compounds with MEKK3 PB1 HTS; bead flow cytometry, Alexa488-MEK5 binding to MEKK2 WT; actives lie on both sides; binding response (% of control), % at 10 µM; hit rate 2.4% among 5,900; AID 1892; in the data active = binding response below about 16% or above about 210%; inactive = in between
MEKK2mut confirm – signal of MEK5 binding to mutant human MEKK2, retest; shares compounds with MEKK3 PB1 HTS; bead flow cytometry, Alexa488-MEK5 binding to MEKK2 mutant; percent response, % at 10 µM; hit rate 2% among 5,900; in the data active = percent response mostly above about 71%, no sharp cut-off; inactive = mostly below about 38%;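 note: higher means compound restores mutant binding toward wildtype level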
MEKK3 confirm – confirmation of inhibitors of MEK5 binding to human MEKK3. shares compounds with MEKK3 PB1 HTS. hit rate 1.8% among 5,900. binding response (% of control), % at 10 µM. bead flow cytometry, Alexa488-MEK5 binding to MEKK3; stronger effect = lower value;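 active = binding response below 72% of control, or above a set upper limit, though filed actives all read lower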
Hits are given with their value; i = inactive; nt = not tested or not shown; [ ] = another dose, or the depositor's remark. The list is not random: actives were taken first. Their share in the collection is about 2.5%.

SMILES	MEKK2mut PB1 HTS	Efflux pump mplx	ABCB1 inh	MEKK3 PB1 HTS	ABCG2 block	MEKK2 WT-MEK5	MEKK2wt confirm	MEKK2mut confirm	MEKK3 confirm
CCOC(=O)[C@@H]1[C@H]2COc3cc(OC)ccc3[C@@H]2N2C(=O)N(c3ccccc3)C(=O)[C@@]12C	nt	i	nt	nt	nt	nt	nt	nt	nt
CCn1cc(C(=O)N[C@@H](CC(C)C)C(=O)NCCCn2ccnc2)c(=O)c2cc3c(cc21)OCO3	i	i	nt	i	nt	i	nt	nt	nt
CCOC(=O)N1CCC(N2C(=O)c3ccccc3C2Nc2cc(C)cc(C)c2)CC1 (stereo not drawn)	i	i	nt	128.0	nt	i	i	i	i
COc1cccc(/C=N/NC(=O)CCCc2ccc(OC)c(C)c2)c1	i	i	i	156.0	i	i	i	i	i
CCOC(=O)c1sc(NC(=O)Nc2ccc(Cl)cc2)cc1C	i	i	i	i	i	138	-2.0[inhibitor]	i	i
COc1cc2ccccc2cc1C(=O)N(CCN(C)C)c1nc2c(F)cc(F)cc2s1	i	i	nt	i	nt	i	nt	nt	nt
CCCCOP(=O)(OCCCC)C(Nc1ccccc1)c1ccc2c(c1)OCO2 (stereo not drawn)	i	i	i	144.0	i	i	i	i	i
C[N+]1(CC(=O)NNc2c3ccccc3nc3ccccc23)CCOCC1	i	i	i	i	i	i	nt	nt	nt
Cc1noc(C)c1S(=O)(=O)Nc1ccc(C(=O)N2CCN(c3cccc(Cl)c3)CC2)cc1	i	i	i	i	i	i	nt	nt	nt
Cc1cc2occ(CC(=O)N(C)CC(=O)Nc3ccccc3Cl)c2cc1C	nt	i	nt	nt	nt	nt	nt	nt	nt
Cc1ccccc1CN1C(=O)/C(=C\c2ccc(C(=O)NCCN3CCOCC3)cc2)Sc2ccccc21	i	i	nt	i	nt	i	nt	nt	nt
N#C/C(C(=O)Oc1ccccc1)=C1/Nc2ccccc2-c2ccccc21	nt	nt	i	nt	i	nt	nt	nt	nt
CCN1C(=O)C2(C(C#N)=C(N)Oc3n[nH]c(COC)c32)c2ccccc21 (stereo not drawn)	i	i	i	i	i	i	nt	nt	nt
Cc1ccc(COC(=O)c2cc(S(=O)(=O)N3CCOCC3)ccc2C)cc1	nt	i	nt	nt	nt	nt	nt	nt	nt
CCOc1ccc(C(=O)Nc2ccc(N3CCN(C)CC3)cc2)cc1Br	24.0	i	i	i	i	i	i	i	i
COC(=O)c1ccc2c(=O)n(CCCCCC(=O)NCc3ccc4c(c3)OCO4)c(=O)[nH]c2c1	i	i	i	65[inhibitor]	i	i	i	i	i
COc1ccc(C(=O)Nc2ccc(NC(=O)c3cccs3)cc2)cc1Cl	i	i	i	130	i	i	i	i	i
CC12CCCC[C@@H]1CCC1C2CCC2(C)C1CC[C@@]2(O)CNCCO (stereo partly drawn)	25.0	i	nt	i	nt	136.0	i	i	i
O=C(COC(=O)Cc1c(F)cccc1Cl)NCc1ccc2c(c1)OCO2	nt	i	nt	nt	nt	nt	nt	nt	nt
COc1cc(NC(=O)Cn2c(=O)n(CC3CCCO3)c(=O)c3ccccc32)cc(OC)c1 (stereo not drawn)	i	i	i	138	i	i	i	i	i
COc1cc(CN2CCN(C3CCC3)CC2CCO)cc(OC)c1 (stereo not drawn)	i	i	nt	i	nt	i	nt	nt	nt
COCCN(C(=O)COC(=O)CCOc1cccc(C)c1)c1c(N)n(Cc2ccccc2)c(=O)[nH]c1=O	nt	i	nt	nt	nt	nt	nt	nt	nt
O=C(NCc1nc(-c2ccc(C(F)(F)F)cc2)no1)Nc1ccc(F)cc1F	i	i	nt	131.0	nt	i	i	i	i
CCn1c(SCC(=O)Nc2cc(C(C)(C)C)nn2-c2ccccc2)nnc1-c1cccs1	i	i	i	151	i	i	i	i	i
Cc1[nH]c2ccccc2c1/C=N/Nc1ccccc1[N+](=O)[O-]	i	i	i	67[inhibitor]	i	i	i	i	i
O=C(CNC(=O)c1ccc(S(=O)(=O)N2CCCC2)cc1)N/N=C/c1ccccc1Cl	i	i	i	73[inhibitor]	i	i	i	i	i
Cc1nc(COC(=O)c2cc(O)c3ccccc3c2O)cs1	i	nt	i	i	i	i	nt	nt	nt
O=C1C2C3CCC(C3)C2C(=O)N1Cc1ccccc1 (stereo not drawn)	i	i	nt	i	i	i	nt	nt	nt
O=C(c1sc(N2CCOCC2)nc1-c1ccccc1)N1CCCCC1	i	i	i	131.0	i	i	i	i	i
